The source made the active and inactive calls. The calls are words filed in the database; no cut-off is given here.
Tests used:
Details in all cases: Heart
[1] = test system: Rattus norvegicus; experiment: Antiarrhythmic activity in iv dosed Wistar rat assessed as protection against adrenaline-induced bigeminy administered 15 mins prior to adrenaline-challenge; assay type: functional, organism-based
Outline: (§1)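 Szekeres model in male Wistar rats anaesthetised with thiopental (60 mg/kg ip). Test compound given iv in water (2.5–10 mg/kg) 15 min before adrenaline 20 µg/kg iv. Scored for extrasystoles, bigeminy and mortality; activity means no premature beats and inhibited arrhythmia versus controls.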

[2] = test system: Rattus norvegicus; experiment: Antiarrhythmic activity in iv dosed Wistar rat assessed as protection against adrenaline-induced extrasystoles administered 15 mins prior to adrenaline-challenge; assay type: functional, organism-based; outline: as §1
[3] = test system: Rattus norvegicus; experiment: Antiarrhythmic activity in iv dosed Wistar rat assessed as protection against adrenaline-induced arrhythmia administered 15 mins prior to adrenaline-challenge; assay type: functional; outline: as §1

c1ccc(CC2=NCCN2)cc1 [TOLAZOLINE]
Activity [1]: Active
Activity [2]: Active
ED50 [3]: 3.4 mg/kg

From ChEMBL document CHEMBL2040780, “Antiarrhythmic properties of phenylpiperazine derivatives of phenytoin with α₁-adrenoceptor affinities” (Bioorg Med Chem, 2012)
